Results reported in ChEMBL document CHEMBL4152306, “Synthesis and biological evaluation of new coumarins bearing 2,4-diaminothiazole-5-carbonyl moiety” (Eur J Med Chem, 2018).
In brackets after ≈: the same amount, converted by molar mass.

How the values were obtained:
[1] = Antioxidant activity assessed as ferric ion reduction by measuring FeSO4 equivalents reducing Fe3+-TPTZ to Fe2+-TPTZ at 100 ug/ml after 25 mins by FRAP assay; assay type: functional
How it was run: (§1)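 FRAP reagent: 10 mM TPTZ in 40 mM HCl, 20 mM FeCl3·6H2O and 300 mM acetate buffer pH 3.6 (1:1:10). 20 µl sample (tested 5 to 100 µg/ml) mixed with 150 µl reagent, incubated 37°C for 25 min, absorbance at 593 nm. Values as µM FeSO4·7H2O equivalents from calibration curve; ascorbic acid as standard.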

SW480 = assay: Cytotoxicity against human SW480 cells assessed as inhibition of cell proliferation after 48 hrs by MTT assay; assay type: functional, cell-based; conditions: SW480, 48 h
How it was run: (§2)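 Cells seeded at 8 × 10³ per well in complete medium, incubated overnight at 37°C, 5% CO2, then exposed to a range of compound concentrations (DMSO solutions; 0.1% DMSO negative control, etoposide positive control) for 48 h at 37°C. Viability by MTT, absorbance 570 nm. IC50 from dose-response curves, mean ± SE of at least three independent experiments.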

[2] = Antioxidant activity assessed as ferric ion reduction by measuring FeSO4 equivalents reducing Fe3+-TPTZ to Fe2+-TPTZ at 5 ug/ml after 25 mins by FRAP assay; assay type: functional; how it was run: as §1
[3] = Antioxidant activity assessed as ferric ion reduction by measuring FeSO4 equivalents reducing Fe3+-TPTZ to Fe2+-TPTZ at 40 ug/ml after 25 mins by FRAP assay; assay type: functional; how it was run: as §1
MCF7 [4] = assay: Cytotoxicity against human MCF7 cells assessed as inhibition of cell proliferation after 48 hrs by MTT assay; assay type: functional, cell-based; conditions: MCF7, 48 h; how it was run: as §2
[5] = Antioxidant activity assessed as ferric ion reduction by measuring FeSO4 equivalents reducing Fe3+-TPTZ to Fe2+-TPTZ at 80 ug/ml after 25 mins by FRAP assay; assay type: functional; how it was run: as §1
HepG2 = assay: Cytotoxicity against human HepG2 cells assessed as inhibition of cell proliferation after 48 hrs by MTT assay; assay type: functional, cell-based; conditions: HepG2, 48 h; how it was run: as §2
[6] = Antioxidant activity assessed as DPPH radical scavenging activity incubated for 30 mins under dark condition by spectrophotometric method; assay type: functional
How it was run: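 Test compounds dissolved in DMSO; 20 µl sample mixed with 250 µl DPPH in methanol (working solution diluted from 0.5 mM methanolic stock to absorbance […] at 517 nm). Kept 30 min at room temperature in dark, absorbance read at 517 nm against compound-free control; ascorbic acid standard. Triplicates; % inhibition from control vs sample absorbance; IC50 reported.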

[7] = Antioxidant activity assessed as ferric ion reduction by measuring FeSO4 equivalents reducing Fe3+-TPTZ to Fe2+-TPTZ at 20 ug/ml after 25 mins by FRAP assay; assay type: functional; how it was run: as §1
[8] = Antioxidant activity assessed as ferric ion reduction by measuring FeSO4 equivalents reducing Fe3+-TPTZ to Fe2+-TPTZ at 10 ug/ml after 25 mins by FRAP assay; assay type: functional; how it was run: as §1
MCF7 [9] = assay: Induction of apoptosis in human MCF7 cells assessed as necrotic cells at IC50 after 48 hrs by Annexin-V-FITC/propidium iodide staining based flow cytometry (reference value: 5.79%); assay type: functional
How it was run: (§3)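 MCF-7 cells seeded in 6-well plates, incubated overnight at 37 °C, 5% CO2, treated 48 h; untreated cells as negative control, etoposide as standard. Cells trypsinized, PBS-washed twice, pelleted at 1200 rpm, resuspended in 500 µl binding buffer with 5 µl each Annexin V-FITC and PI, 5–15 min at room temperature in dark, then flow cytometry.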

MCF7 [10] = assay: Cell cycle arrest in human MCF7 cells assessed as accumulation at G2 phase at 11.2 ug/ml after 48 hrs by propidium iodide staining based flow cytometry (reference value: 13.24%); assay type: functional
MCF7 [11] = assay: Induction of apoptosis in human MCF7 cells assessed as necrotic cells at 7.5 ug/ml after 48 hrs by Annexin-V-FITC/propidium iodide staining based flow cytometry (reference value: 5.79%); assay type: functional; how it was run: as §3
MCF7 [12] = assay: Induction of apoptosis in human MCF7 cells assessed as early apoptotic cells at IC50 after 48 hrs by Annexin-V-FITC/propidium iodide staining based flow cytometry (reference value: 8.16%); assay type: functional; how it was run: as §3
MCF7 [13] = assay: Cell cycle arrest in human MCF7 cells assessed as accumulation at G1 phase at 7.5 ug/ml after 48 hrs by propidium iodide staining based flow cytometry (reference value: 68.58%); assay type: functional
MCF7 [14] = assay: Induction of apoptosis in human MCF7 cells assessed as live cells at IC50 after 48 hrs by Annexin-V-FITC/propidium iodide staining based flow cytometry (reference value: 70.5%); assay type: functional; how it was run: as §3
MCF7 [15] = assay: Cell cycle arrest in human MCF7 cells assessed as accumulation at G2 phase at 7.5 ug/ml after 48 hrs by propidium iodide staining based flow cytometry (reference value: 13.24%); assay type: functional
MCF7 [16] = assay: Induction of apoptosis in human MCF7 cells assessed as late apoptotic cells at IC50 after 48 hrs by Annexin-V-FITC/propidium iodide staining based flow cytometry (reference value: 15.6%); assay type: functional; how it was run: as §3
MCF7 [17] = assay: Induction of apoptosis in human MCF7 cells assessed as late apoptotic cells at 7.5 ug/ml after 48 hrs by Annexin-V-FITC/propidium iodide staining based flow cytometry (reference value: 15.6%); assay type: functional; how it was run: as §3
MCF7 [18] = assay: Cell cycle arrest in human MCF7 cells assessed as accumulation at G1 phase at 11.2 ug/ml after 48 hrs by propidium iodide staining based flow cytometry (reference value: 68.58%); assay type: functional
MCF7 [19] = assay: Induction of apoptosis in human MCF7 cells assessed as necrotic cells at 11.2 ug/ml after 48 hrs by Annexin-V-FITC/propidium iodide staining based flow cytometry (reference value: 5.79%); assay type: functional; how it was run: as §3
MCF7 [20] = assay: Cell cycle arrest in human MCF7 cells assessed as accumulation at S phase at 11.2 ug/ml after 48 hrs by propidium iodide staining based flow cytometry (reference value: 26.04%); assay type: functional
MCF7 [21] = assay: Induction of apoptosis in human MCF7 cells assessed as live cells at 11.2 ug/ml after 48 hrs by Annexin-V-FITC/propidium iodide staining based flow cytometry (reference value: 70.5%); assay type: functional; how it was run: as §3
MCF7 [22] = assay: Induction of apoptosis in human MCF7 cells after 48 hrs by Annexin-V-FITC/propidium iodide staining based flow cytometry; assay type: functional, cell-based; how it was run: as §3
MCF7 [23] = assay: Cell cycle arrest in human MCF7 cells assessed as accumulation at S phase at 7.5 ug/ml after 48 hrs by propidium iodide staining based flow cytometry (reference value: 26.04%); assay type: functional
MCF7 [24] = assay: Induction of apoptosis in human MCF7 cells assessed as early apoptotic cells at 11.2 ug/ml after 48 hrs by Annexin-V-FITC/propidium iodide staining based flow cytometry (reference value: 8.16%); assay type: functional; how it was run: as §3
MCF7 [25] = assay: Induction of apoptosis in human MCF7 cells assessed as live cells at 7.5 ug/ml after 48 hrs by Annexin-V-FITC/propidium iodide staining based flow cytometry (reference value: 70.5%); assay type: functional; how it was run: as §3
MCF7 [26] = assay: Induction of apoptosis in human MCF7 cells assessed as late apoptotic cells at 11.2 ug/ml after 48 hrs by Annexin-V-FITC/propidium iodide staining based flow cytometry (reference value: 15.6%); assay type: functional; how it was run: as §3
MCF7 [27] = assay: Induction of apoptosis in human MCF7 cells assessed as early apoptotic cells at 7.5 ug/ml after 48 hrs by Annexin-V-FITC/propidium iodide staining based flow cytometry (reference value: 8.16%); assay type: functional; how it was run: as §3

| SMILES | Activity [1] [µMequiv] | IC50 (SW480) [µg/mL] | Activity [2] [µMequiv] | Activity [3] [µMequiv] | IC50 (MCF7 [4]) [µg/mL] | Activity [5] [µMequiv] | IC50 (HepG2) [µg/mL] | IC50 [6] [µg/mL] | Activity [7] [µMequiv] | Activity [8] [µMequiv] | also measured |
| --- | --- | --- | --- | --- | --- | --- | --- | --- | --- | --- | --- |
| Nc1nc(N2CCOCC2)sc1C(=O)c1cc2cc(Br)ccc2oc1=O | 248 | 48.7 (≈ 112 µM) | 76.5 | 162 | 14.6 (≈ 33.5 µM) | 212 | 19.3 (≈ 44.2 µM) | 34.6 (≈ 79.3 µM) | 110 | 84.3 | – |
| Nc1nc(N2CCN(Cc3ccccc3)CC2)sc1C(=O)c1cc2ccccc2oc1=O | 444 | 23.4 (≈ 52.4 µM) | 88.5 | 226 | 11.6 (≈ 26 µM) | 229 | 32 (≈ 71.7 µM) | 31.7 (≈ 71 µM) | 198 | 134 | – |
| O=C1O[C@H]([C@@H](O)CO)C(O)=C1O [ASCORBIC ACID] | 484 | – | 74.9 | 310 | – | 397 | – | 9.6 (≈ 54.5 µM) | 216 | 124 | – |
| Nc1nc(N2CCSCC2)sc1C(=O)c1cc2ccccc2oc1=O | 564 | 13 (≈ 34.8 µM) | 76.3 | 266 | 7.5 (≈ 20.1 µM) | 455 | 16.9 (≈ 45.3 µM) | 23.9 (≈ 64 µM) | 148 | 86.3 | Activity (MCF7 [9]): 18.3%; Activity (MCF7 [10]): 6.44%; Activity (MCF7 [11]): 24.2%; Activity (MCF7 [12]): 4.65%; Activity (MCF7 [13]): 83.98%; Activity (MCF7 [14]): 54.1%; Activity (MCF7 [15]): 8.28%; Activity (MCF7 [16]): 19.2%; Activity (MCF7 [17]): 19.2%; Activity (MCF7 [18]): 89.83%; Activity (MCF7 [19]): 13.2%; Activity (MCF7 [20]): 9.08%; Activity (MCF7 [21]): 39.2%; Activity (MCF7 [22]): Dose-dependent effect; Activity (MCF7 [23]): 16.79%; Activity (MCF7 [24]): 5.9%; Activity (MCF7 [25]): 51.5%; Activity (MCF7 [26]): 41.7%; Activity (MCF7 [27]): 5.15% |
| COc1cc([C@@H]2c3cc4c(cc3[C@@H](O[C@@H]3O[C@@H]5CO[C@@H](C)O[C@H]5[C@H](O)[C@H]3O)[C@H]3COC(=O)[C@H]23)OCO4)cc(OC)c1O [ETOPOSIDE] | – | 7.7 (≈ 13.1 µM) | – | – | 3.1 (≈ 5.27 µM) | – | 6.2 (≈ 10.5 µM) | – | – | – | – |
| Nc1nc(N2CCOCC2)sc1C(=O)c1cc2ccccc2oc1=O | 605 | 20.5 (≈ 57.4 µM) | 111 | 345 | 9.8 (≈ 27.4 µM) | 384 | 34.8 (≈ 97.4 µM) | 25.8 (≈ 72.2 µM) | 205 | 142 | – |
| Nc1nc(N2CCSCC2)sc1C(=O)c1cc2cc(Br)ccc2oc1=O | 171 | 44.5 (≈ 98.4 µM) | 57 | 94.3 | 12.5 (≈ 27.6 µM) | 164 | 29.7 (≈ 65.7 µM) | 27.7 (≈ 61.2 µM) | 78.5 | 70.5 | – |
